Measurements reported in ChEMBL document CHEMBL1275604, “Identification of TEM-135 beta-lactamase in penicillinase-producing Neisseria gonorrhoeae strains in Japan” (2010).
Converted amounts (≈) assume the structure as drawn.

Tests used:
Format in all cases: functional
Neisseria gonorrhoeae [1] = assay: Antimicrobial activity against […] Neisseria gonorrhoeae NGON 00-002 expressing beta-lactamase TEM-1, MLST type ST-1590 and MAST type ST-270 by agar dilution method
In short: (§1)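 Clinical PPNG isolates from one Tokyo hospital, collected 2000–2008 and flagged as penicillinase producers by nitrocefin test. MICs of penicillin, cefixime and ceftriaxone were determined by agar dilution per an earlier method. Isolates were typed by MLST and MAST. The bla gene was PCR-amplified (annealing at 60°C, 30 cycles) and sequenced to assign the TEM allele.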

Neisseria gonorrhoeae [2] = assay: Antimicrobial activity against […] Neisseria gonorrhoeae NGON 00-027 expressing beta-lactamase TEM-1, MLST type ST-1921 and MAST type ST-1817 by agar dilution method; in short: as §1
Neisseria gonorrhoeae [3] = assay: Antimicrobial activity against […] Neisseria gonorrhoeae NGON 04-025 expressing beta-lactamase TEM-135, MLST type ST-1597 and MAST type ST-1549 by agar dilution method
Neisseria gonorrhoeae [4] = assay: Antimicrobial activity against […] Neisseria gonorrhoeae NGON 05-042 expressing beta-lactamase TEM-1, MLST type ST-1588 and MAST type ST-4012 by agar dilution method
Neisseria gonorrhoeae [5] = assay: Antimicrobial activity against […] Neisseria gonorrhoeae NGON 06-041 expressing beta-lactamase TEM-1, MLST type ST-1588 and MAST type ST-4012 by agar dilution method
Neisseria gonorrhoeae [6] = assay: Antimicrobial activity against […] Neisseria gonorrhoeae NGON 08-003 expressing beta-lactamase TEM-135, MLST type ST-7823 and MAST type ST-4013 by agar dilution method; in short: as §1
Neisseria gonorrhoeae [7] = assay: Antimicrobial activity against […] Neisseria gonorrhoeae NGON 08-041 expressing beta-lactamase TEM-1, MLST type ST-1584 and MAST type ST-1478 by agar dilution method; in short: as §1
Neisseria gonorrhoeae [8] = assay: Antimicrobial activity against […] Neisseria gonorrhoeae NGON 08-043 expressing beta-lactamase TEM-1, MLST type ST-7823 and MAST type ST-1288 by agar dilution method; in short: as §1
Neisseria gonorrhoeae [9] = assay: Antimicrobial activity against […] Neisseria gonorrhoeae NGON 08-044 expressing beta-lactamase TEM-1, MLST type ST-7823 and MAST type ST-1288 by agar dilution method; in short: as §1
Neisseria gonorrhoeae [10] = assay: Antimicrobial activity against […] Neisseria gonorrhoeae NGON 08-046 expressing beta-lactamase TEM-1, MLST type ST-1584 and MAST type ST-1478 by agar dilution method

Structure (SMILES) | MIC (Neisseria gonorrhoeae [1]) [mg/L] | MIC (Neisseria gonorrhoeae [2]) [mg/L] | MIC (Neisseria gonorrhoeae [3]) [mg/L] | MIC (Neisseria gonorrhoeae [4]) [mg/L] | MIC (Neisseria gonorrhoeae [5]) [mg/L] | MIC (Neisseria gonorrhoeae [6]) [mg/L] | MIC (Neisseria gonorrhoeae [7]) [mg/L] | MIC (Neisseria gonorrhoeae [8]) [mg/L] | MIC (Neisseria gonorrhoeae [9]) [mg/L] | MIC (Neisseria gonorrhoeae [10]) [mg/L]
C=CC1=C(C(=O)O)N2C(=O)[C@@H](NC(=O)/C(=N\OCC(=O)O)c3csc(N)n3)[C@H]2SC1 [CEFIXIME] | 0.032 (≈ 0.0706 µM) | 0.008 (≈ 0.0176 µM) | 0.004 (≈ 0.00882 µM) | 0.25 (≈ 0.551 µM) | 0.25 (≈ 0.551 µM) | 0.032 (≈ 0.0706 µM) | 0.008 (≈ 0.0176 µM) | 0.064 (≈ 0.141 µM) | 0.064 (≈ 0.141 µM) | 0.25 (≈ 0.551 µM)
CO/N=C(\C(=O)N[C@@H]1C(=O)N2C(C(=O)O)=C(CSc3nc(=O)c(O)nn3C)CS[C@H]12)c1csc(N)n1 [CEFTRIAXONE] | 0.016 (≈ 0.0289 µM) | 0.008 (≈ 0.0144 µM) | ≤ 0.004 | 0.064 (≈ 0.115 µM) | 0.032 (≈ 0.0577 µM) | 0.032 (≈ 0.0577 µM) | 0.004 (≈ 0.00721 µM) | 0.064 (≈ 0.115 µM) | 0.064 (≈ 0.115 µM) | 0.032 (≈ 0.0577 µM)
CC1(C)S[C@@H]2[C@H](NC(=O)Cc3ccccc3)C(=O)N2[C@H]1C(=O)O [PENICILLIN G] | 16 (≈ 47.8 µM) | > 64 | > 64 | 64 (≈ 191 µM) | 32 (≈ 95.7 µM) | > 64 | 64 (≈ 191 µM) | > 64 | > 64 | 64 (≈ 191 µM)
